Assay results from ChEMBL document CHEMBL2434944, “Novel acetamidothiazole derivatives: synthesis and in vitro anticancer evaluation” (Eur J Med Chem, 2013).
pKi: −log10 of the molar value.

What was measured:
[1] = tested on: MDA-MB-468; assay: Growth inhibition of human MDA-MB-468 cells assessed as cell growth at 10^-5 M after 48 hrs by sulforhodamine B assay relative to control; type: functional; settings: MDA-MB-468, 48 h, read-out: Activity
Outline: (§1)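 NCI-60 single-dose screen at 10^-5 M. Cells grown in RPMI 1640 with 5% FBS and 2 mM L-glutamine, plated at 5,000–40,000 cells/well according to doubling time, and preincubated 24 h at 37°C, 5% CO2. Compound dissolved in DMSO and added. Exposure 48 h. Adherent cells fixed with cold TCA (10% final), suspension cells with 16% final TCA. Read-out is 0.4% SRB staining, dye solubilised in 10 mM Tris, absorbance at 515 nm. Percent growth is calculated against the time-zero plate and untreated control.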

[2] = tested on: A549; assay: Growth inhibition of human A549 cells assessed as cell growth at 10^-5 M after 48 hrs by sulforhodamine B assay relative to control; type: functional; settings: A549, 48 h, read-out: Activity; outline: as §1
[3] = tested on: SK-MEL-2; assay: Growth inhibition of human SK-MEL-2 cells assessed as cell growth at 10^-5 M after 48 hrs by sulforhodamine B assay relative to control; type: functional; settings: SK-MEL-2, 48 h, read-out: Activity; outline: as §1
[4] = tested on: T47D; assay: Growth inhibition of human T47D cells assessed as cell growth at 10^-5 M after 48 hrs by sulforhodamine B assay relative to control; type: functional; settings: read-out: Activity
Outline: (§2)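 NCI-60 single-dose screen, 10^-5 M final. Cells grown in RPMI 1640 with 5% FBS and 2 mM L-glutamine, seeded at 5,000–40,000 cells/well by doubling time. Preincubated 24 h at 37°C, 5% CO2. Compound in DMSO, diluted in medium with gentamicin, then 48 h exposure. Fixed with cold TCA, SRB stained, A515 read. Percent growth vs untreated control, time-zero plate corrected.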

[5] = tested on: TK-10; assay: Growth inhibition of human TK10 cells assessed as cell growth at 10^-5 M after 48 hrs by sulforhodamine B assay relative to control; type: functional; settings: TK-10, 48 h, read-out: Activity; outline: as §2
[6] = tested on: OVCAR-3; assay: Growth inhibition of human OVCAR3 cells assessed as cell growth at 10^-5 M after 48 hrs by sulforhodamine B assay relative to control; type: functional; settings: OVCAR-3, 48 h, read-out: Activity; outline: as §1
[7] = target: Thymidylate synthase (Homo sapiens, UniProt P04818); assay: Inhibition of human thymidylate synthase
[8] = tested on: HL-60(TB); assay: Growth inhibition of human HL-60(TB) cells assessed as cell growth at 10^-5 M after 48 hrs by sulforhodamine B assay relative to control; type: functional; settings: HL-60, 48 h, read-out: Activity
Outline: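 NCI-60 one-dose screen at 10^-5 M. Cells were grown in RPMI 1640 with 5% FBS and 2 mM L-glutamine and plated at 5,000–40,000 cells/well. They were preincubated 24 h at 37°C under 5% CO2, then exposed for 48 h. Suspension cells were fixed with 80% TCA (16% final) and stained with 0.4% SRB, read at 515 nm. Percent growth is versus untreated control, corrected for time-zero.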

[9] = tested on: NCI-H23; assay: Growth inhibition of human NCI-H23 cells assessed as cell growth at 10^-5 M after 48 hrs by sulforhodamine B assay relative to control; type: functional; settings: NCI-H23, 48 h, read-out: Activity; outline: as §1
[10] = tested on: SK-OV-3; assay: Growth inhibition of human SKOV3 cells assessed as cell growth at 10^-5 M after 48 hrs by sulforhodamine B assay relative to control; type: functional; settings: SK-OV-3, 48 h, read-out: Activity; outline: as §1
[11] = tested on: HT-29; assay: Growth inhibition of human HT-29 cells assessed as cell growth at 10^-5 M after 48 hrs by sulforhodamine B assay relative to control; type: functional; settings: HT-29, 48 h, read-out: Activity; outline: as §1
[12] = Growth inhibition of human HCC2998 cells assessed as cell growth at 10^-5 M after 48 hrs by sulforhodamine B assay relative to control; type: functional; settings: HCC 2998, 48 h, read-out: Activity; outline: as §1
[13] = tested on: KM12; assay: Growth inhibition of human KM12 cells assessed as cell growth at 10^-5 M after 48 hrs by sulforhodamine B assay relative to control; type: functional; settings: KM12, 48 h, read-out: Activity; outline: as §1
[14] = tested on: UACC-257; assay: Growth inhibition of human UACC257 cells assessed as cell growth at 10^-5 M after 48 hrs by sulforhodamine B assay relative to control; type: functional; settings: UACC-257, 48 h, read-out: Activity; outline: as §2
[15] = tested on: UO-31; assay: Growth inhibition of human UO31 cells assessed as cell growth at 10^-5 M after 48 hrs by sulforhodamine B assay relative to control; type: functional; settings: UO-31, 48 h, read-out: Activity; outline: as §2
[16] = tested on: PC-3; assay: Growth inhibition of human PC3 cells assessed as cell growth at 10^-5 M after 48 hrs by sulforhodamine B assay relative to control; type: functional; settings: PC-3, 48 h, read-out: Activity; outline: as §1
[17] = target: Proto-oncogene tyrosine-protein kinase Src (Homo sapiens, UniProt P12931); assay: Inhibition of human SRC
[18] = tested on: SK-MEL-28; assay: Growth inhibition of human SK-MEL-28 cells assessed as cell growth at 10^-5 M after 48 hrs by sulforhodamine B assay relative to control; type: functional; settings: SK-MEL-28, 48 h, read-out: Activity; outline: as §1
[19] = tested on: SF-268; assay: Growth inhibition of human SF268 cells assessed as cell growth at 10^-5 M after 48 hrs by sulforhodamine B assay relative to control; type: functional; settings: SF-268, 48 h, read-out: Activity; outline: as §1
[20] = tested on: OVCAR-5; assay: Growth inhibition of human OVCAR5 cells assessed as cell growth at 10^-5 M after 48 hrs by sulforhodamine B assay relative to control; type: functional; settings: OVCAR-5, 48 h, read-out: Activity; outline: as §1
[21] = tested on: OVCAR-8; assay: Growth inhibition of human OVCAR8 cells assessed as cell growth at 10^-5 M after 48 hrs by sulforhodamine B assay relative to control; type: functional; settings: OVCAR-8, 48 h, read-out: Activity; outline: as §1
[22] = tested on: LOX IMVI; assay: Growth inhibition of human LOXIMVI cells assessed as cell growth at 10^-5 M after 48 hrs by sulforhodamine B assay relative to control; type: functional; settings: read-out: Activity; outline: as §1
[23] = tested on: IGROV-1; assay: Growth inhibition of human IGROV1 cells assessed as cell growth at 10^-5 M after 48 hrs by sulforhodamine B assay relative to control; type: functional; settings: IGROV-1, 48 h, read-out: Activity; outline: as §1
[24] = tested on: SF-295; assay: Growth inhibition of human SF295 cells assessed as cell growth at 10^-5 M after 48 hrs by sulforhodamine B assay relative to control; type: functional; settings: SF-295, 48 h, read-out: Activity; outline: as §1

Proto-oncogene tyrosine-protein kinase Src, sequence (P12931 2-536 limits assumed): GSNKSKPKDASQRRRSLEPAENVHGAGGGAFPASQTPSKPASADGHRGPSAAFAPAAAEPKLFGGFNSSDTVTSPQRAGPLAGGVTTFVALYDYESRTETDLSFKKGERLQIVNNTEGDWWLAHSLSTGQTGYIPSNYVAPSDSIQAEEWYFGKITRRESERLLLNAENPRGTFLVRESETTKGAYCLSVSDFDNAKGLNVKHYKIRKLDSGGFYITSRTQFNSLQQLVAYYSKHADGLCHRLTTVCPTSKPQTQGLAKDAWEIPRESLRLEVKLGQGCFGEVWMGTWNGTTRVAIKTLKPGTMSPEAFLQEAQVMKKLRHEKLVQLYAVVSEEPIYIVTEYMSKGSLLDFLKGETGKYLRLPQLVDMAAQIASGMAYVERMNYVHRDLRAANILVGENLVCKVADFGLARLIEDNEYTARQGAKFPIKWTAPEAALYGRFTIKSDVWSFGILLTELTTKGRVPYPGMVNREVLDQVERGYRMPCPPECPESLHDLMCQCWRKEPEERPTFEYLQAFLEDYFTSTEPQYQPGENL
Thymidylate synthase, sequence (P04818 whole entry): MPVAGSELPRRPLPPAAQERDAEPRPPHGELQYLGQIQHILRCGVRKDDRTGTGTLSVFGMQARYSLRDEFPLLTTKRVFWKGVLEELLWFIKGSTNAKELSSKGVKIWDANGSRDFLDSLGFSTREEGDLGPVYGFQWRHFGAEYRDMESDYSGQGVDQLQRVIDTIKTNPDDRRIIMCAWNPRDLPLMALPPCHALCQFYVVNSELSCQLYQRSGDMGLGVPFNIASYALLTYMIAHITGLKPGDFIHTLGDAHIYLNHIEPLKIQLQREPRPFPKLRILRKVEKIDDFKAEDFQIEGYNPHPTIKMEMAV

SMILES | growth at 10 µM [1] | growth at 10 µM [2] | growth at 10 µM [3] | growth at 10 µM [4] | growth at 10 µM [5] | growth at 10 µM [6] | pKi [7] | growth at 10 µM [8] | growth at 10 µM [9] | growth at 10 µM [10] | growth at 10 µM [11] | growth at 10 µM [12] | growth at 10 µM [13] | growth at 10 µM [14] | growth at 10 µM [15] | growth at 10 µM [16] | pKi [17] | growth at 10 µM [18] | growth at 10 µM [19] | growth at 10 µM [20] | other results
Cc1ccc(-c2csc(=N)n2CC(=O)N2CCN(c3ccccc3)CC2)cc1 | 97.6% | 97.7% | 117% | 78% | 140% | 95.4% | 5.25 | 127% | 101% | 89.2% | 111% | 104% | 104% | 106% | 78.8% | 82.1% | 4.87 | 100% | 105% | 110% | growth at 10 µM [21]: 92.9%; growth at 10 µM [22]: 96.8%; growth at 10 µM [23]: 93.2%
N=c1scc(-c2ccc(Cl)cc2)n1CC(=O)N1CCN(c2ccccc2)CC1 | 89.8% | 84.8% | 79% | 88.9% | 87.2% | 113% | 5.29 | 89.8% | 98.3% | 109% | 92.9% | 95.6% | 108% | 105% | 91% | 81.8% | 5.72 | 98.6% | 105% | 93.8% | growth at 10 µM [24]: 89.7%; growth at 10 µM [21]: 97.8%; growth at 10 µM [22]: 103%; growth at 10 µM [23]: 101%
CC(=O)N1CCN(C(=O)Cn2c(-c3ccc(C)cc3)csc2=N)CC1 | 94.3% | 83.4% | 113% | 73.4% | 121% | 108% | 5.44 | 108% | 95.7% | 103% | 105% | 101% | 99.4% | 102% | 83.1% | 65.2% | 4.82 | 98.9% | 101% | 122% | growth at 10 µM [21]: 98.4%; growth at 10 µM [22]: 85.5%; growth at 10 µM [23]: 103%
CC(=O)N1CCN(C(=O)Cn2c(-c3ccc(Cl)cc3)csc2=N)CC1 | 82.9% | 75.9% | 95.7% | 79% | 82.1% | 97.7% | 4.95 | 98% | 96.9% | 92.4% | 85.8% | 98.9% | 95.2% | 91% | 89.1% | 81.6% | 4.83 | 90.8% | 95.1% | 101% | growth at 10 µM [21]: 91.2%; growth at 10 µM [22]: 93.8%; growth at 10 µM [23]: 100%
CC(=O)N1CCN(C(=O)Cn2c(-c3ccccc3)csc2=N)CC1 | 94.6% | 96% | 108% | 85.9% | 138% | 102% | 4.96 | 111% | 98.5% | 89.4% | 101% | 107% | 102% | 98.5% | 60.4% | 83.5% | 4.46 | 101% | 100% | 105% | growth at 10 µM [21]: 96.7%; growth at 10 µM [22]: 94.3%; growth at 10 µM [23]: 95.6%
CN1CCN(C(=O)Cn2c(-c3ccc(Cl)cc3)csc2=N)CC1 | 96.8% | 90.1% | 102% | 78.4% | 85.7% | 101% | 6.47 | 102% | 100% | 92.5% | 96% | 97.5% | 98.7% | 104% | 89.2% | 83.3% | 5.49 | 107% | 98.4% | 96.4% | growth at 10 µM [21]: 96.8%; growth at 10 µM [22]: 96.8%; growth at 10 µM [23]: 93.1%
N=c1scc(-c2ccccc2)n1CC(=O)N1CCOCC1 | 98.4% | 102% | 106% | 88.8% | 132% | 97% | 5.21 | 118% | 95.8% | 92.3% | 106% | 104% | 103% | 111% | 58% | 81.3% | 4.70 | 112% | 104% | 96.3% | growth at 10 µM [21]: 94.8%; growth at 10 µM [22]: 92%; growth at 10 µM [23]: 86.7%
N=c1scc(-c2ccc(Cl)cc2)n1CC(=O)N1CCOCC1 | 95.5% | 84.6% | 107% | 69.7% | 85.9% | 108% | 5.43 | 96.6% | 95.6% | 90% | 94.2% | 99.9% | 106% | 94.7% | 86.1% | 79.2% | 4.78 | 97.1% | 102% | 113% | growth at 10 µM [21]: 101%; growth at 10 µM [22]: 97.9%; growth at 10 µM [23]: 90.4%
